Test results taken from ChEMBL document CHEMBL1136251, “Synthesis and biological evaluation of menthol-based derivatives as inhibitors of plasminogen activator inhibitor-1 (PAI-1)” (Bioorg Med Chem Lett, 2003).

How the values were obtained:
[1] = target: T1, Plasminogen activator inhibitor 1 (Homo sapiens, UniProt P05121); experiment: Plasminogen Activator Inhibitor-1 (PAI-1) activity was determined by inhibition of Urokinase-type plasminogen activator using primary assay
In short: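 Human recombinant PAI-1 (6 nM) preincubated with compound for 2 min at room temperature in 50 mM Tris-HCl, 150 mM NaCl, 2.5 mM CaCl2, 0.1% PEG 6000, pH 7.5. Human kidney urokinase (0.0175 units/mL) added for a further 2 min, then chromogenic substrate S2444. Rate of absorbance change read at 405 nm. Controls with uPA alone and uPA plus PAI-1 on each plate. IC50 taken from dose-response curve fit.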

[2] = Bioavailability in rat (cannulated) (dose 2 mg/kg); format: ADME, organism-based; conditions: in vivo
In short: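 Given intravenously and orally at 2 mg/kg to cannulated conscious rats. Vehicle: 94% PEG/2% 0.1HCl/4% EtOH solution.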

[3] = target: T1, Plasminogen activator inhibitor 1; experiment: Plasminogen Activator Inhibitor-1 (PAI-1) activity was determined using plasma clot lysis assay; format: functional, cell-free
In short: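 Pooled human plasma diluted 1:3 in 150 mM NaCl, 2 mM CaCl2, 20 mM Hepes, pH 7.4. Clotting started with human thrombin (30 nM), with exogenous human tPA (4 nM) present. Lysis followed at 37 °C by absorbance at 405 nm.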

T1 sequence (P05121 whole entry): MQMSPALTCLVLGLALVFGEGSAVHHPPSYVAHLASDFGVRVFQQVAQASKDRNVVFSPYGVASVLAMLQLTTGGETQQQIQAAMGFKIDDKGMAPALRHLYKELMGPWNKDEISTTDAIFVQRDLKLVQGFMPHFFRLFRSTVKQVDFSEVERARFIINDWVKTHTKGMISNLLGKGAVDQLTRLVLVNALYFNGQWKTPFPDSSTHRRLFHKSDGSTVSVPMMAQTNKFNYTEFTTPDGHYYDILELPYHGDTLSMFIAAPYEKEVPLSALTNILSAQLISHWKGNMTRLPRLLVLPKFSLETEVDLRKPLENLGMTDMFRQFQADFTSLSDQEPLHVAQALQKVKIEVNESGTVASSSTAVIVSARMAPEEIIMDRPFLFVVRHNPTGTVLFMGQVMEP

SMILES | IC50 [1] [nM] | bioavailability [2] [%] | IC50 [3] [nM]
CC(C)[C@@H]1CC[C@@H](C)C[C@H]1OCC(=O)Nc1cc(N2CCCC2C(=O)O)ccc1[N+](=O)[O-] (some centres undefined) | 2200 |  | 
COc1cc(C(=O)O)c(Oc2c(CNc3ccc(CNC(=O)CO[C@@H]4C[C@H](C)CC[C@H]4C(C)C)cc3)c(O)cc(C)c2C(N)=O)c(O)c1C | 600 |  | 
COc1cccc(CNc2ccc(CNC(=O)CO[C@@H]3C[C@H](C)CC[C@H]3C(C)C)cc2)c1Oc1ncccc1C(=O)O | 500 |  | 
CC(C)[C@@H]1CC[C@@H](C)C[C@H]1OCC(=O)NCc1ccc(NCc2cc([N+](=O)[O-])ccc2O)cc1 | 2700 |  | 
CC(C)[C@@H]1CC[C@@H](C)C[C@H]1OCC(=O)Nc1cc(N2CCC(C(=O)O)CC2)ccc1[N+](=O)[O-] | 940 | < 10 | 10
COc1cccc(CNc2ccc(CNC(=O)CO[C@@H]3C[C@H](C)CC[C@H]3C(C)C)cc2)c1Oc1ccc([N+](=O)[O-])cc1C(=O)O | 1200 | 94 | 100
CC(C)[C@@H]1CC[C@@H](C)C[C@H]1OCC(=O)Nc1cc(N2CC(C(=O)O)C2)ccc1[N+](=O)[O-] | 2900 |  | 
COc1cc(C(=O)O)c(Oc2c(CNc3ccc(CNC(=O)CO[C@@H]4C[C@H](C)CC[C@H]4C(C)C)cc3)c(O)cc(C)c2C(=O)O)c(O)c1C | 1800 |  | 
COc1cc(C(=O)O)c2c(c1C)OC(=O)c1c(C)cc(O)c(CNc3ccc(NC(=O)CO[C@@H]4C[C@H](C)CC[C@H]4C(C)C)nc3)c1O2 | 530 |  | 
COc1cc(C(=O)O)c2c(c1C)OC(=O)c1c(C)cc(O)c(CNc3ccc(CCNC(=O)CO[C@@H]4C[C@H](C)CC[C@H]4C(C)C)cc3)c1O2 | 3900 |  | 
CC(C)[C@@H]1CC[C@@H](C)C[C@H]1OCC(=O)Nc1cc(Oc2cccc(C(=O)O)c2)ccc1[N+](=O)[O-] | 400 | < 10 | 100
CC(C)[C@@H]1CC[C@@H](C)C[C@H]1OCC(=O)NCc1ccc(NCc2ccccc2)cc1 | > 15000 |  | 
CC(C)[C@@H]1CC[C@@H](C)C[C@H]1OCC(=O)NCc1ccc(NCc2ccccc2Oc2ccccc2)cc1 | > 15000 |  | 
CC(C)[C@@H]1CC[C@@H](C)C[C@H]1OCC(=O)NCc1ccc(NCc2ccncc2)cc1 | > 15000 |  | 
CC(C)[C@@H]1CC[C@@H](C)C[C@H]1OCC(=O)NCc1ccc(NCc2c(F)cccc2Oc2c(O)cccc2C(=O)O)cc1 | 710 |  | 
CCCN(Cc1ccc(NCc2c(O)cc(C)c3c2Oc2c(C(=O)O)cc(OC)c(C)c2OC3=O)cc1)C(=O)CO[C@@H]1C[C@H](C)CC[C@H]1C(C)C | 5000 |  | 
CC(C)[C@@H]1CC[C@@H](C)C[C@H]1OCC(=O)Nc1cc(N[C@H]2CC[C@@H](C(=O)O)CC2)ccc1[N+](=O)[O-] | 900 |  | 

SMILES | IC50 [1] [nM] | bioavailability [2] [%] | IC50 [3] [nM]
COc1ccc(Oc2ccccc2CNc2ccc(CNC(=O)CO[C@@H]3C[C@H](C)CC[C@H]3C(C)C)cc2)c(C(=O)O)c1 | 1400 |  | 
CC(C)[C@@H]1CC[C@@H](C)C[C@H]1OCC(=O)Nc1cc(N[C@H]2CC[C@H](C(=O)O)CC2)ccc1[N+](=O)[O-] | 1100 |  | 
COc1cccc(CNc2ccc(CNC(=O)CO[C@@H]3C[C@H](C)CC[C@H]3C(C)C)cc2)c1Oc1ccc(N)cc1C(=O)O | 700 |  | 
COc1cc(C(=O)O)c2c(c1C)OC(=O)c1c(C)cc(O)c(CNc3cccc(CNC(=O)CO[C@@H]4C[C@H](C)CC[C@H]4C(C)C)c3)c1O2 | 1400 |  | 
CC(C)[C@@H]1CC[C@@H](C)C[C@H]1OCC(=O)Nc1cc(N2CCCC(C(=O)O)C2)ccc1[N+](=O)[O-] (some centres undefined) | 890 |  | 
COc1cc(C(=O)O)c2c(c1C)OC(=O)c1c(C)cc(O)c(CNc3ccc(CNC(=O)CO[C@@H]4C[C@H](C)CC[C@H]4C(C)C)cc3)c1O2 | 1400 | 23 | 100
CC(C)[C@@H]1CC[C@@H](C)C[C@H]1OCC(=O)NCc1ccc(NCc2cc([N+](=O)[O-])ccc2Oc2cc(Oc3ccccc3)ccc2C(=O)O)cc1 | 2600 |  | 
COc1cc(C(=O)O)c2c(c1C)OC(=O)c1c(C)cc(O)c(CNc3ccc(NC(=O)CO[C@@H]4C[C@H](C)CC[C@H]4C(C)C)cc3)c1O2 | 1100 |  | 
COc1cc(C(=O)O)c2c(c1C)OC(=O)c1c(C)cc(O)c(CN3CCC(NC(=O)CO[C@@H]4C[C@H](C)CC[C@H]4C(C)C)CC3)c1O2 | > 15000 |  | 
CC(C)[C@@H]1CC[C@@H](C)C[C@H]1OCC(=O)NCc1ccc(NCc2cc([N+](=O)[O-])ccc2Oc2ccccc2C(=O)O)cc1 | 710 |  | 
CC(C)[C@@H]1CC[C@@H](C)C[C@H]1OCC(=O)Nc1cc(N2CCCCC2C(=O)O)ccc1[N+](=O)[O-] (some centres undefined) | 2900 |  | 
CC(C)[C@@H]1CC[C@@H](C)C[C@H]1OCC(=O)NCc1ccc(NCc2cccc(C(=O)O)c2)cc1 | 7800 |  | 
CC(C)[C@@H]1CC[C@@H](C)C[C@H]1OCC(=O)NCc1ccc(NCc2ccccc2S(=O)(=O)O)cc1 | > 15000 |  | 
CC(C)[C@@H]1CC[C@@H](C)C[C@H]1OCC(=O)Nc1cc(Oc2ccc(C(=O)O)cn2)ccc1[N+](=O)[O-] | 2600 |  | 
CC(C)[C@@H]1CC[C@@H](C)C[C@H]1OCC(=O)Nc1cc(Oc2ccc(C(=O)O)cc2)ccc1[N+](=O)[O-] | 380 | 24 | 10
CC(C)[C@@H]1CC[C@@H](C)C[C@H]1OCC(=O)NCc1ccc(NCc2ccc(C(=O)O)cc2)cc1 | 3200 |  | 
COc1ccc(Oc2cccc(F)c2CNc2ccc(CNC(=O)CO[C@@H]3C[C@H](C)CC[C@H]3C(C)C)cc2)c(C(=O)O)c1 | 1400 |  | 
